# A selection: hits, their analogues and other compounds. The true share with any hit is near 4.8%.
# SKKanGAS inh = inhibitors of SKKanGAS S. pyogenes growth in kanamycin (SK-promoter or general growth effect). BacTiter-Glo, 6 h. inhibition, % at 7.5 µM. 300,000 compounds, 1.3% hits;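 active = mean replicate score, as percent of positive control median, at least 50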;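 note: strain carries kanamycin resistance gene driven by streptokinase promoter and grows in 40 µg/ml kanamycin; loss of luminescence reflects streptokinase promoter inhibition or plain growth inhibition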
# Beta cell apopt = beta cell apoptosis inhibition; INS-1E cytokine-induced death, ATP luminescence, 48 h; percent of positive-control rescue, neutral wells zero; protection from apoptosis, % (no concentration beside the values); 300,000 compounds, 0.8% hits;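 active = Every replicate reaches about 75%, or at least half do and their mean reaches it too, limit read from the data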;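 note: higher means more ATP so stronger rescue from cytokine killing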
# XBP1 UPR activ = activators of adaptive arm of unfolded protein response (XBP1) | CHO-XBP1 luciferase reporter, IRE1-XBP1 UPR activation, luminescence; percent of tunicamycin response, DMSO as zero | activation, % at 20 µM | 330,000 compounds, 0.33% hits | AID 463104;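 active = versus positive control, 20 µM dose yields 30% or more activation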
#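 Material: CHO cell line with stable XBP1 luciferase reporter; buffer or medium: F12 medium containing 10% fetal bovine serum; compound: single point, 20 µM final compound, 1% DMSO; incubation: 6 h treatment, 37 °C; measured by: glow luminescence from Steady-Glo reagent; evaluation: activation, % of tunicamycin; control set: tunicamycin high, DMSO low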
# CHOP UPR activ = apoptotic UPR (CHOP) activation; CHO-CHOP luciferase reporter, luminescence; percent of tunicamycin response over DMSO baseline; 330,000 compounds, 0.34% hits; activation, % at 10 µM;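 active = at 10 µM dose, activation of 40% or more, normalized to positive control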
#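 System: CHO-CHOP luciferase reporter cell line | Buffer or medium: F12 medium containing 10% fetal bovine serum | Doses: One dose, 10 µM in 0.5% DMSO | Times: 6 h compound exposure at 37 °C after overnight seeding | Signal: Luciferase luminescence | Read-out: % activation vs tunicamycin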
# Mdm2 MdmX PPI = disrupts the human Mdm2-MdmX interaction; 330,000 compounds, 3% hits; O15151+Q00987; AID 485346; inhibition, % at 8 µM; SaOS-2 split-luciferase Mdm2/MdmX complementation, luminescence;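 active = inhibition of at least 50% at 8 µM in the primary screen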
# CSC inhib = cancer stem cell inhibition. cancer stem cell-like cells viability, luminescence. inhibition, % at 7.5 µM. 300,000 compounds, 1.1% hits. AID 2717; in the data active = inhibition above about 75%; tested in HMLE shEcad cells
# A number is an active result; – = inactive; · = not tested or not shown.
SMILES,SKKanGAS inh,Beta cell apopt,XBP1 UPR activ,CHOP UPR activ,Mdm2 MdmX PPI,CSC inhib
COc1ccc(CNC(=O)CCCn2nc(C)c3c(C)n(-c4ccc(C)cc4)nc3c2=O)cc1,–,–,–,–,–,–
COc1ccc(/C=C/C(=O)NCC(=O)N=Nc2c(O)[nH]c3ccc([N+](=O)[O-])cc23)cc1,–,–,–,–,–,·
Fc1cccc(-c2cc3nc4c(c(NCc5ccco5)n3n2)CCCC4)c1,–,–,–,–,–,93
C=CCNC(=O)C1CC1(c1cccc(C)c1)c1cccc(C)c1 (stereo not given),–,·,–,–,–,–
COc1ccc(-c2cc(C(=O)N(C)CC(=O)Nc3cccc(F)c3)c3ccccc3n2)cc1,–,–,–,–,–,–
Cc1cc(C(=O)NC2CC(C)(C)Cc3c2cnn3-c2ccc(F)cc2)no1 (stereo not given),–,–,–,–,–,–
C[C@H](CO)N1C[C@H](C)[C@@H](CN(C)S(=O)(=O)c2ccccc2)Oc2ccc(NC(=O)Nc3ccc(C(F)(F)F)cc3)cc2C1=O,·,–,–,–,–,102
CCC1(C)Cc2c(sc3nc(SC)[nH]c(=S)c23)CO1 (stereo not given),85,·,–,–,–,·
O=C(COC(=O)c1ccc(O)cc1O)NC1CCCCCC1,·,·,–,–,–,·
CC(C)C[C@H]1CN=C(Nc2ccccc2)N1CCc1ccc(F)cc1,·,90,–,–,–,–
O=C(CSc1nc2c(cnn2-c2ccccc2)c(=O)[nH]1)N1N=C(c2cccs2)CC1c1ccc(F)cc1 (stereo not given),51,–,–,–,–,–
CN(C)c1ccc(/C=C2\CCC/C(=C\c3ccccc3)C2=O)cc1,–,–,·,·,·,86
COC(=O)c1cc(NC(=O)c2cc(-c3ccccc3Cl)oc2C(F)(F)F)ccc1N1CCOCC1,–,–,–,–,–,89
O=C(NCc1ccco1)c1ccccc1NS(=O)(=O)c1ccc(Cl)s1,–,–,–,–,–,–
COc1cccc(Nc2c3c(nc4c(-c5ccccc5)c(C)nn24)CCC3)c1,78,–,–,–,–,–
CC(C)c1nc2sc3c(=O)[nH]cnc3c2c2c1CCC2,–,–,–,–,–,–
COc1ccccc1S(=O)(=O)c1ccccc1[N+](=O)[O-],–,–,–,–,–,–
Cc1c(Cl)cccc1NC(=O)COC(=O)c1ccc(CN2CCCC2=O)cc1,·,–,–,–,–,·
O=c1c2ccccc2nc2n1CCc1c-2[nH]c2ccccc12,·,–,–,–,–,78
CCN(CC(=O)NCc1ccc(Cl)cc1)C(=O)CN1C(=O)NC(C)(c2ccccc2)C1=O (stereo not given),–,·,–,–,–,–
Cc1ccc(NC(=O)C2CCN(S(=O)(=O)c3ccc(N4CCCC4=O)cc3)CC2)cc1Cl,–,122,–,–,–,–
Cc1cc(NC(=O)COC(=O)c2ccccc2NCCO)no1,·,–,–,–,–,–
C[C@@H]1CN([C@@H](C)CO)C(=O)c2cc(NS(C)(=O)=O)ccc2O[C@H]1CN(C)Cc1ccc(Oc2ccccc2)cc1,·,–,–,–,–,–
Cc1ccc(-c2csc(-c3c[nH]c4ccccc34)n2)c(C)c1,92,–,–,–,–,99
Cc1c(C)n(CCc2ccccc2)c2ncnc(NCCCN(C)C)c12,–,–,–,–,–,76
SMILES,SKKanGAS inh,Beta cell apopt,XBP1 UPR activ,CHOP UPR activ,Mdm2 MdmX PPI,CSC inhib
Cn1c(N)c(C(=O)COC(=O)CCc2c[nH]c3ccccc23)c(=O)n(C)c1=O,62.9,–,–,–,–,–
O=C(c1ccc(Cl)cc1)C1CCN(Cc2ccccc2)CC1,–,–,–,–,–,–
C[C@H](NC(=O)c1ccccc1)C(=O)N1CCN(Cc2ccc3c(c2)OCO3)CC1,·,–,–,–,–,–
O=C(NNC(=O)c1cc(-c2cccc(Br)c2)nc2ccccc12)c1csc(N2CCOCC2)n1,56,–,–,–,–,·
COc1ccc(CN2CCc3ccc(NC(=O)c4ccncc4)cc3C2)c(F)c1,49.8,–,–,–,–,–
Nc1ccc(CCn2ccnc2)cc1,–,–,–,–,–,–
COC(=O)c1c(NC(=O)c2ccccc2)sc(C(=O)c2ccccc2)c1C,73,–,–,–,–,–
COc1ccc(/C=C/C(=O)NC(=S)NNC(=O)[C@H]2C[C@@H]2c2ccccc2)cc1OC,63,–,–,–,–,–
Cc1ccc(C2C3=C(CC(C)(C)CC3=O)N=C3c4ccccc4C(=O)C32)cc1 (stereo not given),–,–,–,–,–,–

# Screening results deposited in PubChem BioAssay by several laboratories.
